According to ChEMBL document CHEMBL4257575, “Discovery of Novel Flavonoid Dimers To Reverse Multidrug Resistance Protein 1 (MRP1, ABCC1) Mediated Drug Resistance in Cancers Using a High Throughput Platform with "Click Chemistry"” (J Med Chem, 2018):

Molecular target: Multidrug resistance-associated protein 1 (Homo sapiens, UniProt P33527)
Test: Inhibition of MRP1 in human 2008/MRP1 cells assessed as potentiation of doxorubicin-induced cytotoxicity by measuring cell survival at 2 uM after 5 days by MTS assay relative to control
Type: cell-based
Conditions: 120 h
In short: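 2008/MRP1 cells (retroviral human MRP1 transfectant; RPMI 1640, 10% FBS) at 4,000 per well, with 100 nM doxorubicin plus crude, unpurified click products in DMSO: 2 µM in the primary screen, 1 µM in the secondary. Incubated 5 days at 37 °C. MTS/PMS added for 2 h at 37 °C, absorbance read at 490 nm. % survival is relative to wells without DOX or product. Run in triplicate, at least three experiments.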

Sequence of Multidrug resistance-associated protein 1 (P33527 whole entry): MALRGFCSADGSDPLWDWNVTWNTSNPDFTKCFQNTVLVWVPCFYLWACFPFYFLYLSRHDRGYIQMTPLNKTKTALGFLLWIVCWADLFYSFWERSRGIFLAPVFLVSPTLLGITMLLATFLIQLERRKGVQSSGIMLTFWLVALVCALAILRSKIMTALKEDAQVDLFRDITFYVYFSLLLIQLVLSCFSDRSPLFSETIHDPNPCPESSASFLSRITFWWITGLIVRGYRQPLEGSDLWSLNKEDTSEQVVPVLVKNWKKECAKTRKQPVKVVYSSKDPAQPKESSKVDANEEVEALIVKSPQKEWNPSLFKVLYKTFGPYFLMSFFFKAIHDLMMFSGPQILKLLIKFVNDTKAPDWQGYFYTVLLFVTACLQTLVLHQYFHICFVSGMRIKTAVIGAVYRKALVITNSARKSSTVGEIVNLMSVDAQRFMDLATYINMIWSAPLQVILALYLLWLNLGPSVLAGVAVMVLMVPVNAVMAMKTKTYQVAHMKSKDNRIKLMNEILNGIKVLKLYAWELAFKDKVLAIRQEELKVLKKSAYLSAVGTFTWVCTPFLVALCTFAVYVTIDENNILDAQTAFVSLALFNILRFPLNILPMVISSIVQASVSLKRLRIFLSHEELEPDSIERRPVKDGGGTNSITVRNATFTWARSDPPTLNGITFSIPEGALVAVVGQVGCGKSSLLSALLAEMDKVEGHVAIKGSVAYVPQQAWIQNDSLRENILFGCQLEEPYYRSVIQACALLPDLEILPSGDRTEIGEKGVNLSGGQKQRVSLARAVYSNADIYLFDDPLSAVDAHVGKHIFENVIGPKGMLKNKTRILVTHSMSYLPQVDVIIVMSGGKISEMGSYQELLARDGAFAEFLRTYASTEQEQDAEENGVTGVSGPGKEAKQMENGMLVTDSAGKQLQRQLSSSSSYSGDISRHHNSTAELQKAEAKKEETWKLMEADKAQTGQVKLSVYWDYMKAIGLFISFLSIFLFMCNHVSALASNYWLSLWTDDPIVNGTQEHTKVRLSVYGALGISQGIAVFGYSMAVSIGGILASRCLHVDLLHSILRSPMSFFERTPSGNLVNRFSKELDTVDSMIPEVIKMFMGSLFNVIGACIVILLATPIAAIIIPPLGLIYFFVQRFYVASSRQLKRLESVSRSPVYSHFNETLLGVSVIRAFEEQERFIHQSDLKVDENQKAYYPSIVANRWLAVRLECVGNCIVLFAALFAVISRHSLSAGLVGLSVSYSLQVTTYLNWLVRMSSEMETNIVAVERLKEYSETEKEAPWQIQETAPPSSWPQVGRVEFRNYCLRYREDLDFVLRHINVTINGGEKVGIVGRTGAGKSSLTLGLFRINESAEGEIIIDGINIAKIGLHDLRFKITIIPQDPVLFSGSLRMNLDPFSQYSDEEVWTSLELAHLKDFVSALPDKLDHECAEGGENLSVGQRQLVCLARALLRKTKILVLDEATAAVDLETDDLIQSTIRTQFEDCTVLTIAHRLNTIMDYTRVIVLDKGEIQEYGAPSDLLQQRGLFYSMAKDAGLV

Row | SMILES | Survival [%]
1 | Cc1ccc2oc(-c3ccc(OCCOCCOCCN=[N+]=[N-])cc3)cc(=O)c2c1 | 84
2 | Cc1ccc2oc(-c3ccc(OCCOCCOCCn4cc(CN(C)CCN(C)Cc5cn(CCOCCOCCOc6ccc(-c7cc(=O)c8cc(C)ccc8o7)cc6)nn5)nn4)cc3)cc(=O)c2c1 | 76
3 | CN(CCN(C)Cc1cn(CCOc2ccc3occ(-c4ccccc4)c(=O)c3c2)nn1)Cc1cn(CCOc2ccc3c(=O)cc(-c4ccccc4)oc3c2)nn1 | 90
4 | Cc1ccc2oc(-c3ccc(OCCOCCOCCn4cc(CN5CCN(Cc6cn(CCOCCOCCOc7ccc(-c8cc(=O)c9cc(C)ccc9o8)cc7)nn6)CC5)nn4)cc3)cc(=O)c2c1 | 103
5 | O=C(/C=C/c1ccc(OCCCCc2cn(CCOCCOCCOc3ccc(-c4oc5ccccc5c(=O)c4OCc4ccccc4)cc3)nn2)cc1)c1ccc(F)cc1O | 68
6 | O=C1c2ccccc2C(=O)N1CCc1cn(CCOCCOc2ccc(-c3oc4ccccc4c(=O)c3OCc3ccccc3)cc2)nn1 | 57
7 | O=c1cc(-c2ccccc2)oc2cc(OCCCCc3cn(CCOc4cccc5c(=O)cc(-c6ccccc6)oc45)nn3)ccc12 | 60
8 | O=c1c(OCc2ccccc2)c(-c2ccc(OCCOCCOCCn3cc(-c4cccc(-c5cn(CCOCCOCCOc6ccc(-c7oc8ccccc8c(=O)c7OCc7ccccc7)cc6)nn5)c4)nn3)cc2)oc2ccccc12 | 80
9 | [N-]=[N+]=NCCOCCOc1ccc2c(=O)cc(-c3ccccc3)oc2c1 | 91
10 | COc1cccc(COc2c(-c3ccc(OCCOCCn4cc(CN(Cc5ccccc5)Cc5cn(CCOCCOc6ccc(-c7oc8ccccc8c(=O)c7OCc7cccc(OC)c7)cc6)nn5)nn4)cc3)oc3ccccc3c2=O)c1 | 80
11 | COc1cccc(COc2c(-c3ccc(OCCCCc4cn(CCOc5cccc6c(=O)cc(-c7ccccc7)oc56)nn4)cc3)oc3ccccc3c2=O)c1 | 51
12 | O=c1[nH]c(-c2ccc(OCCCc3cn(CCOCCOc4ccc(-c5oc6ccccc6c(=O)c5OCc5ccccc5)cc4)nn3)cc2)nc2ccccc12 | 64
13 | Cc1ccc2oc(-c3ccc(OCCOCCOCCn4cc(COCCOc5ccc6c(=O)cc(-c7ccccc7)oc6c5)nn4)cc3)cc(=O)c2c1 | 54
14 | Cc1ccc2oc(-c3ccc(OCCOCCOCCn4cc(-c5cccc(-c6cn(CCOCCOCCOc7ccc(-c8cc(=O)c9cc(C)ccc9o8)cc7)nn6)c5)nn4)cc3)cc(=O)c2c1 | 77
15 | O=c1cc(-c2ccccc2)oc2cc(OCCOCc3cn(CCOc4cccc5c(=O)cc(-c6ccccc6)oc45)nn3)ccc12 | 68
16 | CCc1ccc(O)c(C(=O)/C=C/c2ccc(OCCCCc3cn(CCOCCOCCOc4ccc5c(=O)cc(-c6ccccc6)oc5c4)nn3)cc2)c1 | 79
17 | COc1cccc(COc2c(-c3ccc(OCCCCc4cn(CCOCCOc5cccc(-c6oc7ccccc7c(=O)c6OCc6ccccc6)c5)nn4)cc3)oc3ccccc3c2=O)c1 | 75
18 | O=c1[nH]c(-c2ccc(OCCCc3cn(CCOCCOc4ccc(-c5cc(=O)c6ccccc6o5)cc4)nn3)cc2)nc2ccccc12 | 58
19 | Cc1ccc2oc(-c3ccc(OCCOCCOCCn4cc(CN(CCOc5ccc6c(=O)cc(-c7ccccc7)oc6c5)Cc5ccccc5)nn4)cc3)cc(=O)c2c1 | 53
20 | COCOc1cc(OCc2ccccc2)c2c(=O)cc(-c3ccc(OCCCc4cn(CCOCCOc5ccc(-c6oc7ccccc7c(=O)c6OCc6cccc(OC)c6)cc5)nn4)cc3)oc2c1 | 79

Row | SMILES | Survival [%]
21 | O=C(/C=C/c1ccc(OCCCCc2cn(CCOCCOc3ccc(-c4oc5ccccc5c(=O)c4OCc4ccccc4)cc3)nn2)cc1)c1ccc(F)cc1O | 69
22 | O=c1cc(-c2ccc(OCCCc3cn(CCOCCOc4ccc(-c5cc(=O)c6cc(F)ccc6o5)cc4)nn3)cc2)oc2cc(F)ccc12 | 55
23 | O=c1c(OCc2ccccc2)c(-c2ccc(OCCOCCn3cc(-c4ccc(-c5cn(CCOCCOc6ccc(-c7oc8ccccc8c(=O)c7OCc7ccccc7)cc6)nn5)cc4)nn3)cc2)oc2ccccc12 | 82
24 | COc1cccc(COc2c(-c3ccc(OCCOCCn4cc(CN(Cc5cn(CCOCCOc6ccc(-c7oc8ccccc8c(=O)c7OCc7cccc(OC)c7)cc6)nn5)Cc5cn(CCOCCOc6ccc(-c7oc8ccccc8c(=O)c7OCc7cccc(OC)c7)cc6)nn5)nn4)cc3)oc3ccccc3c2=O)c1 | 86
25 | O=c1[nH]c(-c2ccc(OCCCc3cn(CCOCCOc4cccc(-c5oc6ccccc6c(=O)c5OCc5ccccc5)c4)nn3)cc2)nc2ccccc12 | 67
26 | O=c1cc(-c2ccc(OCCOCCOCCn3cc(-c4cccc(-c5cn(CCOCCOCCOc6ccc(-c7cc(=O)c8cc(F)ccc8o7)cc6)nn5)c4)nn3)cc2)oc2ccc(F)cc12 | 72
27 | O=c1cc(-c2ccc(OCCOCCn3cc(CN4CCN(Cc5cn(CCOCCOc6ccc(-c7cc(=O)c8cc(F)ccc8o7)cc6)nn5)CC4)nn3)cc2)oc2ccc(F)cc12 | 86
28 | CCc1ccc(O)c(C(=O)/C=C/c2ccc(OCCCCc3cn(CCOCCOc4ccc5c(=O)cc(-c6ccccc6)oc5c4)nn3)cc2)c1 | 68
29 | C#CCCCOc1ccc(-c2nc3ccccc3c(=O)[nH]2)cc1 | 86
30 | O=c1cc(-c2ccc(OCCOCCOCCn3cc(CN(Cc4ccccc4)Cc4cn(CCOCCOCCOc5ccc(-c6cc(=O)c7cc(F)ccc7o6)cc5)nn4)nn3)cc2)oc2ccc(F)cc12 | 54
31 | O=Cc1ccc(OCCCCc2cn(CCOCCOCCOc3ccc(-c4cc(=O)c5ccccc5o4)cc3)nn2)cc1 | 70
32 | CCc1ccc(O)c(C(=O)/C=C/c2ccc(OCCCCc3cn(CCOCCOCCOc4ccc(-c5cc(=O)c6ccccc6o5)cc4)nn3)cc2)c1 | 60
33 | Cc1ccc2oc(-c3ccc(OCCCCc4cn(CCOCCOc5ccc(-c6oc7ccccc7c(=O)c6OCc6ccccc6)cc5)nn4)cc3)cc(=O)c2c1 | 73
34 | Cc1ccc(C(=O)/C=C/c2ccc(OCCCCc3cn(CCOc4cccc5c(=O)cc(-c6ccccc6)oc45)nn3)cc2)c(O)c1 | 75
35 | C#CCNc1ccccc1 | 87
36 | O=C(/C=C/c1ccc(OCCCCc2cn(CCOCCOc3ccc4c(=O)cc(-c5ccccc5)oc4c3)nn2)cc1)c1ccccc1O | 58
37 | COCOc1cc(OCc2ccccc2)c2c(=O)cc(-c3ccc(OCCCc4cn(CCOc5cccc6c(=O)cc(-c7ccccc7)oc56)nn4)cc3)oc2c1 | 81
38 | O=c1cc(-c2ccc(OCCOCCn3cc(CNc4ccccc4)nn3)cc2)oc2ccc(F)cc12 | 81
39 | O=c1cc(-c2ccccc2)oc2cc(OCCn3cc(CN(Cc4ccccc4)Cc4cn(CCOc5ccc6occ(-c7ccccc7)c(=O)c6c5)nn4)nn3)ccc12 | 96
40 | O=c1c(OCc2ccccc2)c(-c2cccc(OCCOCCn3cc(-c4ccc(-c5cn(CCOCCOc6cccc(-c7oc8ccccc8c(=O)c7OCc7ccccc7)c6)nn5)cc4)nn3)c2)oc2ccccc12 | 82

Row | SMILES | Survival [%]
41 | Cc1ccc2oc(-c3ccc(OCCOCCOCCn4cc(CCCCOc5ccc(/C=C/C(=O)c6ccccc6O)cc5)nn4)cc3)cc(=O)c2c1 | 61
42 | O=c1cc(-c2ccc(OCCOCCOCCn3cc(CNc4ccccc4)nn3)cc2)oc2ccc(F)cc12 | 90
43 | Cc1ccc(O)c(C(=O)/C=C/c2ccc(OCCCCc3cn(CCOCCOCCOc4ccc(-c5cc(=O)c6cc(C)ccc6o5)cc4)nn3)cc2)c1 | 67
44 | O=c1cc(-c2ccccc2)oc2cc(OCCOCCn3cc(CNc4ccccc4)nn3)ccc12 | 88
45 | C#CCCN1C(=O)c2ccccc2C1=O | 83
46 | C#CCCCOc1ccc2c(=O)cc(-c3ccccc3)oc2c1 | 85
47 | C#CCCCOc1ccc(-c2cc(=O)c3c(OCc4ccccc4)cc(OCOC)cc3o2)cc1 | 67
48 | O=c1cc(-c2ccc(OCCOCCOCCn3cc(-c4cccc(-c5cn(CCOCCOCCOc6ccc(-c7cc(=O)c8ccccc8o7)cc6)nn5)c4)nn3)cc2)oc2ccccc12 | 85
49 | COCOc1cc(OCc2ccccc2)c2c(=O)cc(-c3ccc(OCCCc4cn(CCOCCOCCOc5ccc(-c6oc7ccccc7c(=O)c6OCc6ccccc6)cc5)nn4)cc3)oc2c1 | 89
50 | O=c1cc(-c2ccc(OCCOCCOCCn3cc(CN(Cc4cn(CCOCCOCCOc5ccc(-c6cc(=O)c7ccccc7o6)cc5)nn4)Cc4cn(CCOCCOCCOc5ccc(-c6cc(=O)c7ccccc7o6)cc5)nn4)nn3)cc2)oc2ccccc12 | 77
51 | O=c1cc(-c2ccc(OCCCc3cn(CCOCCOCCOc4ccc(-c5oc6ccccc6c(=O)c5OCc5ccccc5)cc4)nn3)cc2)oc2ccc(F)cc12 | 75
52 | O=c1cc(-c2ccccc2)oc2cc(OCCOCc3cn(CCOCCOCCOc4ccc(-c5cc(=O)c6cc(F)ccc6o5)cc4)nn3)ccc12 | 53
53 | O=c1cc(-c2ccc(OCCOCCOCCn3cc(CN4CCN(Cc5cn(CCOCCOCCOc6ccc(-c7cc(=O)c8cc(F)ccc8o7)cc6)nn5)CC4)nn3)cc2)oc2ccc(F)cc12 | 85
54 | [N-]=[N+]=NCCOCCOc1ccc(-c2cc(=O)c3cc(F)ccc3o2)cc1 | 90
55 | O=c1cc(-c2ccccc2)oc2cc(OCCn3cc(CN4CCN(Cc5cn(CCOc6ccc7occ(-c8ccccc8)c(=O)c7c6)nn5)CC4)nn3)ccc12 | 93
56 | COCOc1cc(OCc2ccccc2)c2c(=O)cc(-c3ccc(OCCCc4cn(CCOCCOCCOc5ccc(-c6cc(=O)c7ccccc7o6)cc5)nn4)cc3)oc2c1 | 66
57 | O=c1cc(-c2ccc(OCCOCCn3cc(-c4ccc(-c5cn(CCOCCOc6ccc(-c7cc(=O)c8cc(F)ccc8o7)cc6)nn5)cc4)nn3)cc2)oc2ccc(F)cc12 | 77
58 | O=c1cc(-c2ccccc2)oc2cc(OCCOCCn3cc(CN(Cc4ccccc4)Cc4cn(CCOCCOc5ccc6oc(-c7ccccc7)cc(=O)c6c5)nn4)nn3)ccc12 | 76
59 | O=Cc1ccc(OCCCCc2cn(CCOCCOCCOc3ccc(-c4cc(=O)c5cc(F)ccc5o4)cc3)nn2)cc1 | 74
60 | CCc1ccc(O)c(C(=O)/C=C/c2ccc(OCCCCc3cn(CCOCCOc4ccc(-c5cc(=O)c6cc(F)ccc6o5)cc4)nn3)cc2)c1 | 80
